Results from ChEMBL document CHEMBL1157042, “Triazole incorporated thiazoles as a new class of anticonvulsants: design, synthesis and in vivo screening” (Eur J Med Chem, 2010).
Calls of active or inactive are those of the source.

Experiments:
[1] = test system: Mus musculus; assay: Anticonvulsant activity in ip dosed Swiss albino mouse assessed as inhibition of PTZ-induced motor impairment; assay type: functional
[2] = Neurotoxicity in ip dosed Swiss albino mouse after 0.5 hrs; assay type: toxicity, organism-based; conditions: in vivo
Summary of the method: (§1)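 Albino mice of either sex (25–30 g), 6 per group, received i.p. doses of 30, 100 and 300 mg/kg in polyethylene glycol. Trained mice were tested on the rotorod at 0.5 h and 4.0 h. Neurotoxicity was failure to keep balance on the rod for at least 1 min in each trial. The value recorded is the minimum dose affecting half or more of the mice.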

[3] = test system: Mus musculus; assay: Anticonvulsant activity in po dosed Swiss albino mouse assessed as inhibition of maximum electric shock-induced motor impairment after 2 hrs; assay type: functional
Summary of the method: (§2)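 Phase IV: same procedure as i.p. phase II (MES protection, or rotorod failure for at least 1 min per trial), but drugs were given orally. Groups of 10 albino mice got a dose range yielding at least three points within 10–90% effect. ED50 or TD50 was read at the indicated time via Litchfield–Wilcoxon.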

[4] = test system: Mus musculus; assay: Anticonvulsant activity in ip dosed Swiss albino mouse assessed as inhibition of maximum electric shock-induced motor impairment after 4 hrs; assay type: functional; conditions: read-out: MED
[5] = test system: Mus musculus; assay: Sedative-hypnotic activity in ip dosed Swiss albino mouse after 24 hrs; assay type: organism-based; conditions: in vivo
[6] = test system: Mus musculus; assay: Anticonvulsant activity in ip dosed Swiss albino mouse assessed as inhibition of maximum electric shock-induced motor impairment after 0.5 hrs; assay type: functional; conditions: read-out: MED
[7] = test system: Mus musculus; assay: Anticonvulsant activity in Swiss albino mouse assessed as inhibition of PTZ-induced motor impairment at 300 mg/kg, ip after 4 hrs; assay type: functional, organism-based; parameters: dose 300 mg/kg
Summary of the method: (§3)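 Albino mice of either sex (25–30 g), 6 per group. Test compound was given i.p. in polyethylene glycol at 30, 100 or 300 mg/kg, and subcutaneous pentylenetetrazole challenge followed 0.5 h or 4.0 h later. Activity was scored as protection in half or more of the mice.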

[8] = test system: Mus musculus; assay: Anticonvulsant activity in Swiss albino mouse assessed as inhibition of PTZ-induced motor impairment at 300 mg/kg, ip after 0.5 hrs; assay type: functional, organism-based; parameters: dose 300 mg/kg; summary of the method: as §3
[9] = Neurotoxicity in ip dosed Swiss albino mouse after 4 hrs; assay type: toxicity, organism-based; conditions: in vivo; summary of the method: as §1
[10] = Toxicity in ip dosed Swiss albino mouse after 24 hrs; assay type: organism-based; conditions: in vivo
Summary of the method: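 Albino mice of either sex (25–30 g), in groups of 10, received a range of i.p. doses in polyethylene glycol until at least three points fell within 10–90% effect. Mortality was scored 24 h after injection.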

[11] = test system: Mus musculus; assay: Neurotoxicity in Swiss albino mouse at 300 mg/kg, ip after 0.5 hrs; assay type: toxicity, organism-based; parameters: dose 300 mg/kg, route intraperitoneal; conditions: in vivo
[12] = test system: Mus musculus; assay: Neurotoxicity in Swiss albino mouse at 300 mg/kg, ip after 4 hrs; assay type: toxicity, organism-based; parameters: dose 300 mg/kg, route intraperitoneal; conditions: in vivo
[13] = test system: Mus musculus; assay: Anticonvulsant activity in ip dosed Swiss albino mouse assessed as inhibition of PTZ-induced motor impairment after 0.5 hrs; assay type: functional; conditions: read-out: MED
Summary of the method: (§4)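 Albino mice of either sex (25–30 g), 6 per group, dosed i.p. in polyethylene glycol at 30, 100 or 300 mg/kg. Subcutaneous pentylenetetrazole was given at 0.5 h or 4.0 h, and mice were watched for 30 min. Protection meant no threshold seizure (single clonic spasm episode of at least 5 s). The value is the minimum dose protecting half or more.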

[14] = test system: Mus musculus; assay: Anticonvulsant activity in Swiss albino mouse assessed as inhibition of maximum electric shock-induced motor impairment at 300 mg/kg, ip after 0.5 hrs; assay type: functional, organism-based; parameters: dose 300 mg/kg
Summary of the method: (§5)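 Albino mice of either sex (25–30 g), 6 per group, given drug i.p. in polyethylene glycol at 30, 100 and 300 mg/kg. Maximal electroshock was applied at 0.5 h and 4.0 h. Protection meant abolition of hind limb tonic extension.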

[15] = test system: Mus musculus; assay: Anticonvulsant activity in ip dosed Swiss albino mouse assessed as inhibition of PTZ-induced motor impairment after 4 hrs; assay type: functional; conditions: read-out: MED; summary of the method: as §4
[16] = species: Mus musculus; assay: Ratio of HD50 for hypnotic activity in Swiss albino mouse to ED50 for inhibition of maximal electroshock-induced seizures Swiss albino mouse; assay type: functional
Summary of the method: (§6)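 Ratio of HD50 to i.p. ED50 (scPTZ or MES). HD50, in mg/kg, came from loss of righting reflex in i.p.-dosed albino mice, with a dose range analysed as for phase II ED50.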

[17] = species: Mus musculus; assay: Protective index, ratio of TD50 for neurotoxicity in Swiss albino mouse to ED50 for inhibition of PTZ-induced motor impairment Swiss albino mouse; assay type: functional
[18] = species: Mus musculus; assay: Ratio of HD50 for hypnotic activity in Swiss albino mouse to ED50 for inhibition of PTZ-induced motor impairment Swiss albino mouse; assay type: functional; summary of the method: as §6
[19] = Neurotoxicity in po dosed Swiss albino mouse after 2 hrs; assay type: toxicity, organism-based; conditions: in vivo; summary of the method: as §2
[20] = test system: Mus musculus; assay: Protective index, ratio of TD50 for neurotoxicity in po dosed Swiss albino mouse to ED50 for inhibition of maximal electroshock-induced seizures po dosed Swiss albino mouse; assay type: functional
[21] = species: Mus musculus; assay: Protective index, ratio of TD50 for neurotoxicity in Swiss albino mouse to ED50 for inhibition of maximal electroshock-induced seizures Swiss albino mouse; assay type: functional
[22] = Neurotoxicity in ip dosed Swiss albino mouse; assay type: toxicity, organism-based; conditions: in vivo
[23] = test system: Mus musculus; assay: Anticonvulsant activity in ip dosed Swiss albino mouse assessed as inhibition of maximum electric shock-induced motor impairment; assay type: functional
[24] = test system: Mus musculus; assay: Anticonvulsant activity in Swiss albino mouse assessed as inhibition of maximum electric shock-induced motor impairment at 300 mg/kg, ip after 4 hrs; assay type: functional, organism-based; parameters: dose 300 mg/kg; summary of the method: as §5

Row | SMILES | ED50 [1] [mg/kg] | MTD at 0.5 h [2] [mg/kg] | minimal effective dose [4] [mg/kg] | minimal effective dose [6] [mg/kg] | inhibition [7] | inhibition [8] | MTD at 4 h [9] [mg/kg] | Activity [11] | Activity [12] | further results
1 | CCCC(CCC)C(=O)[O-].[Na+] [VALPROATE SODIUM] | 149 | – | – | – | – | – | – | – | – | –
2 | O=C1NC(=O)C(c2ccccc2)(c2ccccc2)N1 [PHENYTOIN] | > 300 | 100 | 30 | 30 | inactive | inactive | 100 | – | – | ED50 [3]: 9.16 mg/kg; HD50 [5]: 182 mg/kg; LD50 at 24 h [10]: 224 mg/kg
3 | Cc1ccc(-n2c(Nc3nc(-c4ccccc4)cs3)n[nH]c2=S)cc1 | – | – | 300 | – | inactive | – | – | Non-toxic | Non-toxic | minimal effective dose [13]: 300 mg/kg; inhibition [14]: inactive
4 | O=[N+]([O-])c1ccc(-c2csc(Nc3n[nH]c(=S)n3-c3ccccc3)n2)cc1 | – | 300 | 300 | – | inactive | inactive | 300 | – | – | inhibition [14]: inactive
5 | COc1ccccc1-n1c(Nc2nc(-c3ccc(Br)cc3)cs2)n[nH]c1=S | – | 100 | 300 | 300 | inactive | inactive | 300 | – | – | –
6 | S=c1[nH]nc(Nc2nc(-c3ccc(Cl)cc3)cs2)n1-c1ccccc1 | – | – | 300 | – | inactive | inactive | – | Non-toxic | Non-toxic | inhibition [14]: inactive
7 | Cc1ccc(-n2c(Nc3nc(-c4ccc(Br)cc4)cs3)n[nH]c2=S)cc1 | – | – | 300 | 100 | – | – | 100 | Non-toxic | – | minimal effective dose [15]: 300 mg/kg; minimal effective dose [13]: 300 mg/kg
8 | COc1ccc(-n2c(Nc3nc(-c4ccc(Cl)cc4)cs3)n[nH]c2=S)cc1 | 179 | – | 100 | 30 | inactive | – | – | Non-toxic | Non-toxic | ED50 [3]: 54.8 mg/kg; Ratio [16]: 36.27; Ratio TD50/ED50 [17]: 2.4; Ratio [18]: 4.85; TD50 at 2 h [19]: 735 mg/kg; HD50 [5]: 867 mg/kg; Ratio TD50/ED50 [20]: 13.4; Ratio TD50/ED50 [21]: 18.3; TD50 [22]: 439 mg/kg; minimal effective dose [13]: 300 mg/kg; LD50 at 24 h [10]: 946 mg/kg; ED50 [23]: 23.9 mg/kg
9 | NC(=O)N1c2ccccc2C=Cc2ccccc21 [CARBAMAZEPINE] | > 100 | – | – | – | – | – | – | – | – | ED50 [23]: 8.8 mg/kg
10 | COc1ccccc1-n1c(Nc2nc(-c3ccccc3)cs2)n[nH]c1=S | – | – | 300 | 100 | inactive | inactive | – | Non-toxic | Non-toxic | –
11 | COc1ccc(-n2c(Nc3nc(-c4ccc([N+](=O)[O-])cc4)cs3)n[nH]c2=S)cc1 | – | – | 300 | 100 | – | inactive | 300 | Non-toxic | – | minimal effective dose [15]: 300 mg/kg
12 | Cc1ccccc1-n1c(Nc2nc(-c3ccc(Cl)cc3)cs2)n[nH]c1=S | – | 300 | – | 100 | – | inactive | 300 | – | – | minimal effective dose [15]: 300 mg/kg; inhibition [24]: inactive
13 | Cc1ccccc1-n1c(Nc2nc(-c3ccccc3)cs2)n[nH]c1=S | – | – | – | 100 | inactive | inactive | 300 | Non-toxic | – | inhibition [24]: inactive
